According to paper PMC6421850 (The Journal of organic chemistry, 2018):
Read-outs that look alike come from different tables or passages of the source.

Experiments:
A549 (lung carcinoma) = assay: Antiproliferative activity, SRB assay, A549; type: cell-based, human
[1] = system: MDA-MB-231 (triple-negative breast cancer); assay: Antiproliferative activity, SRB assay, MDA-MB-231; type: cell-based, human
[2] = system: MCF-7 (estrogen receptor-positive and HER2-negative breast cancer); assay: Antiproliferative activity, SRB assay, MCF-7; type: cell-based, human
[3] = system: KB (epidermoid carcinoma of the nasopharynx); assay: Antiproliferative activity, SRB assay, KB; type: cell-based, human; conditions: read-out: IC50 KB
MDA-MB-231 cells [4] = assay: Cell cycle analysis by flow cytometry; type: cell-based, human; conditions: MDA-MB-231, 24 h; for accumulation of sub-G1 cells: dose-dependent; for effect on cell cycle progression: flow cytometry, PI staining; for propidium iodide (PI) signals: higher concentrations
Outline: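 MDA-MB-231 cells were exposed to test compound for 24 h at the indicated concentrations, with DMSO as vehicle control. DNA content was stained with propidium iodide/RNase. Cell-cycle distribution, including the sub-G1 fraction, was read by flow cytometry.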

MDA-MB-231 cells [5] = assay: Immunocytochemistry; type: cell-based, human; conditions: MDA-MB-231, 24 h
Outline: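 MDA-MB-231 cells were seeded on chamber slides 24 h before a 24 h exposure, with 0.1% DMSO as control. Cells were fixed in 4% paraformaldehyde/PBS and permeabilised with 0.5% Triton X-100. They were probed with mouse anti-α-tubulin, then FITC anti-mouse IgG, with DAPI for nuclei. Confocal projections used 12–18 sections at 0.6–1 μm intervals. Each concentration was repeated at least twice.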

[6] = system: KB-VIN (P-gp-overexpressing MDR subline of KB)
[7] = system: KB-VIN (P-gp-overexpressing MDR subline of KB); assay: Antiproliferative activity, SRB assay, KB-VIN; conditions: read-out: IC50 KB-VIN, 50% reduction relative to untreated cells
[8] = system: all tested human tumor cell lines, including MDR subline; assay: Antiproliferative activity, all tested human tumor cell lines; type: cell-based; conditions: read-out: IC50 values against all tested human tumor cell lines
[9] = system: horse's blood (red blood cells); assay: In vitro hemolytic assay; type: cell-based; conditions: up to 500 μM
[10] = read-out: IC50 A549, SRB assay, 50% reduction relative to untreated cells
[11] = read-out: IC50 MDA-MB-231, SRB assay, 50% reduction relative to untreated cells
[12] = read-out: IC50 MCF-7, SRB assay, 50% reduction relative to untreated cells
[13] = SRB assay, 50% reduction relative to untreated cells
[14] = Homo sapiens, A549, read-out: IC50 A549
[15] = Homo sapiens, MDA-MB-231, read-out: IC50 MDA-MB-231
[16] = Homo sapiens, MCF7, read-out: IC50 MCF-7

Compound | IC50 (A549 (lung carcinoma); [10]) | IC50 [1, 11] | IC50 [2, 12] | IC50 [3, 13] | accumulation of sub-G1 cells (MDA-MB-231 cells [4]) | effect on cell cycle progression (MDA-MB-231 cells [4]) | cell morphology (microtubules, chromatin) (MDA-MB-231 cells [5]; 1.5 μM (3-fold IC50)) | cell morphology (microtubules, chromatin) (MDA-MB-231 cells [5]; 4.9 μM (10-fold IC50)) | induction of apoptosis (MDA-MB-231 cells [5]; 1.5 and 4.9 μM) | IC50 [6] | IC50 [7] | propidium iodide (PI) signals (MDA-MB-231 cells [4]) | IC50 (A549 (lung carcinoma); [14]) | IC50 [1, 15] | IC50 [2, 16] | IC50 ([3]; Homo sapiens) | IC50 [8] | hemolytic activity (in words) [9]
C=CC(=C)CC[C@]1(C)[C@H](C)C[C@H](OC)[C@@]23C(=C[C@H](OC(=O)C(C)C)C[C@@H]12)[C@@H](OC(C)=O)O[C@H]3OC(C)=O [Compound 3, (2R,5S,6S,8R,9R,10S,18R,19S)-18,19-di-O-acetyl-18,19-epoxy-6-methoxy-2-isobutanoyloxycleroda-3,13(16),14-triene] | 470 nM | 490 nM | 500 nM | 450 nM | significant accumulations of sub-G1 cells | no effect on cell cycle progression | normal morphology with intact nuclei and a clear microtubule network | fragmented and dispersed chromatin (arrowhead) with an apoptotic microtubule array | induced apoptosis in a dose-dependent manner | 490 nM |  |  |  |  |  |  |  | 
C=CC(=C)CC[C@]1(C)[C@H](C)C[C@H](OC)[C@@]23C(=C[C@H](OC(=O)CC)C[C@@H]12)[C@@H](OC(C)=O)O[C@H]3OC(C)=O [Compound 4, (2R,5S,6S,8R,9R,10S,18R,−19S)-18,19-di-O-acetyl-18,19-epoxy-6-methoxy-2-propionyloxy-cleroda-3,13(16),14-triene] | 4600 nM | 4950 nM | 4940 nM | 5190 nM |  |  |  |  |  |  | 4920 nM |  |  |  |  |  |  | 
C=CC(=C)CC[C@]1(C)[C@H](C)C[C@H](OC)[C@@]23C(=C[C@H](OC(=O)[C@@H](C)CC)C[C@@H]12)[C@@H](OC(C)=O)O[C@H]3OC(C)=O [Compound 6, (2R,5S,6S,−8R,9R,10S,18R,19S)-18,19-di-O-acetyl-18,19-epoxy-6-methoxy-2-(2′-methylbutanoyloxy)-cleroda-3,13(16),14-triene] | 5040 nM | 4900 nM | 5820 nM | 5230 nM |  |  |  |  |  |  | 5190 nM |  |  |  |  |  |  | 
C=CC(=C)CC[C@]1(C)[C@H](C)C[C@H](OC(=O)CCCCCCCCC)[C@@]23C(=C[C@H](OC(C)=O)C[C@@H]12)[C@@H](OC(C)=O)O[C@H]3OC(C)=O [Compound 9, (2R,5S,6S,8R,9R,10S,18R,19S)-2,18,19-tri-O-acetyl-18,19-epoxy-6-decanoyloxycleroda-cleroda-3,13(16),14-triene] | 40200 nM | 20500 nM | 31700 nM | 19800 nM |  |  |  |  |  |  | 39200 nM |  |  |  |  |  |  | 
C=CC(=C)CC[C@]1(C)[C@H](C)C[C@H](OC(=O)CCCCC)[C@@]23C(=C[C@H](O)C[C@@H]12)[C@@H](OC(C)=O)O[C@H]3OC(C)=O [Compound 14, (2R,5S,6S,8R,−9R,10S,18R,19S)-18,19-di-O-acetyl-18,19-epoxy-2-hydroxy-6-hexanoyloxycleroda-3,13(16),14-triene] | 4760 nM | 4730 nM | 5190 nM | 4740 nM |  |  |  |  |  |  | 4880 nM |  |  |  |  |  |  | 
C=CC(=C)CCC1(C)C(C)CC(O)C23C(=CC(OC(=O)C(C)CC)CC12)C(OC(C)=O)OC3OC(C)=O (stereo not drawn) [Compound 17, 18,19-di-O-acetyl-18,19-epoxy-6-hydroxy-2-(2′-methylbutanoyloxy)cleroda-3,13-(16),14-triene] | 4150 nM | 540 nM | 890 nM | 730 nM | significant accumulations of sub-G1 cells | no effect on cell cycle progression |  |  |  |  | 4070 nM | decreased unusually and dramatically in all cells |  |  |  |  |  | 
C=CC(=C)CC[C@]1(C)[C@H]2C[C@@H](OC(=O)C(C)CC)C=C3[C@H](OC(C)=O)O[C@H](OC(C)=O)[C@@]32[C@H](O)C[C@@H]1C (stereo partly drawn) [Compound 18, caseamembrin E] |  |  |  |  |  |  |  |  |  |  |  |  | 530 nM | 400 nM | 550 nM | 430 nM | 400 to 1000 nM | 
C=CC(=C)CCC1(C)C(C)CC(O)C23C(=CC(OC(=O)/C=C/C=C/CCCCC)CC12)C(OC(C)=O)OC3OC(C)=O (stereo not drawn) [Compound 19, corymbulosin A] | 450 nM | 430 nM | 440 nM | 420 nM | except with compound 19 | no effect on cell cycle progression |  |  |  |  | 450 nM |  |  |  |  |  |  | most potent activity but only at the unusually high concentration of 500 μM
CC(=O)O[C@H]1C(=O)[C@@]2(C)[C@H]([C@H](OC(=O)c3ccccc3)[C@]3(O)C[C@H](OC(=O)[C@H](O)[C@@H](NC(=O)c4ccccc4)c4ccccc4)C(C)=C1C3(C)C)[C@]1(OC(C)=O)CO[C@@H]1C[C@@H]2O [Paclitaxel, reference compound] |  |  |  |  |  |  |  |  |  |  |  |  | 6.53 nM | 8.36 nM | 12.1 nM | 7.07 nM |  | 
caseamembrin S [Compound 16] | 580 nM | 450 nM | 660 nM | 530 nM | significant accumulations of sub-G1 cells | no effect on cell cycle progression |  |  |  |  | 900 nM | decreased unusually and dramatically in all cells |  |  |  |  |  | 
